Test results from paper PMC3677027 (The Biochemical journal, 2012).
Entries after “also recorded” stand apart in the source; their conditions may differ. Ends that are not written are not given here.

Key:
[1] = biological target: EphA4 AP (Homo sapiens, UniProt P54764); experiment: ELISA inhibition of EphA4 AP binding to immobilized ephrin-A5 Fc; conditions: for IC50 value relative to unmodified KYL (in words): KYL alanine scan, ELISA, 0.05 nM EphA4 AP, ephrin-A5 Fc immobilized
Method in brief: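 Peptides (purity ≥85%) were made as 10 mM DMSO stocks and tested at varied concentrations. Each was incubated for 3 h with 0.05 nM EphA4 AP in protein A wells precoated with 1 µg/ml ephrin-A5 Fc. Bound AP was quantified with p-nitrophenyl phosphate substrate in SEAP buffer, read as absorbance at 405 nm, and inhibition was computed from that signal.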

[2] = Peptide stability in mouse serum; assay type: in vitro ADME; conditions: 37°C, ELISA read-out of residual antagonistic activity
Method in brief: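 Peptide at 100, 200 or 500 µM (depending on peptide) was held in mouse serum at 37 °C and sampled over time. Samples were diluted 1:20 into protein A wells carrying 1 µg/ml ephrin-A5 Fc, with 0.05 nM EphA4 AP, for 30 min at 4 °C. Bound AP was read as OD405 and normalised: peptide-free serum = 0, unincubated peptide = 1.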

[3] = biological target: F126A EphA4 AP mutant (Homo sapiens, UniProt P54764, F154A); experiment: ELISA binding to immobilized ephrin-A5 Fc
F126A EphA4 AP mutant, sequence (P54764 30-209 F154A): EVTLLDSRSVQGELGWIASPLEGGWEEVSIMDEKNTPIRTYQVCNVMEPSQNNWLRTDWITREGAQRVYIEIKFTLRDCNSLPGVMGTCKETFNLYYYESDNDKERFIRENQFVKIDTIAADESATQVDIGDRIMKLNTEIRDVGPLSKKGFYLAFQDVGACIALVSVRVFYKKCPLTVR
Method in brief: (§1)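 Wild-type and mutant human EphA4 ephrin-binding domain–AP fusions were secreted from transfected HEK293T cells into Opti-MEM, and the medium was concentrated about 50-fold. Protein amount was estimated from AP activity. Ephrin-A5 Fc was captured at 0.5 µg/ml on protein A wells (1 h, RT, TBS/0.01% Tween 20), then EphA4 AP was added for 1 h. Bound AP was read with pNPP in SEAP buffer (pH 9.8) at OD405, minus Fc-only wells.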

[4] = biological target: G132V EphA4 AP mutant (Homo sapiens, UniProt P54764, G160V); experiment: ELISA binding to immobilized ephrin-A5 Fc
G132V EphA4 AP mutant, sequence (P54764 30-209 G160V): as the sequence (P54764 30-209 F154A) above, with A125F, G131V counted along it
Method in brief: as §1

[5] = biological target: M136A EphA4 AP mutant (Homo sapiens, UniProt P54764, M164A); experiment: ELISA binding to immobilized ephrin-A5 Fc
M136A EphA4 AP mutant, sequence (P54764 30-209 M164A): as the sequence (P54764 30-209 F154A) above, with A125F, M135A counted along it
Method in brief: as §1

[6] = biological target: D123A EphA4 AP mutant (Homo sapiens, UniProt P54764, D151A); experiment: ELISA binding to immobilized ephrin-A5 Fc
D123A EphA4 AP mutant, sequence (P54764 30-209 D151A): as the sequence (P54764 30-209 F154A) above, with D122A, A125F counted along it
Method in brief: as §1

[7] = biological target: V129A EphA4 AP mutant (Homo sapiens, UniProt P54764, V157A); experiment: ELISA binding to immobilized ephrin-A5 Fc
V129A EphA4 AP mutant, sequence (P54764 30-209 V157A): as the sequence (P54764 30-209 F154A) above, with A125F, V128A counted along it
Method in brief: as §1

[8] = biological target: D33A EphA4 AP mutant (Homo sapiens, UniProt P54764, D61A); experiment: ELISA binding to immobilized ephrin-A5 Fc
D33A EphA4 AP mutant, sequence (P54764 30-209 D61A): as the sequence (P54764 30-209 F154A) above, with D32A, A125F counted along it
Method in brief: as §1

[9] = biological target: S30A EphA4 AP mutant (Homo sapiens, UniProt P54764, S58A); experiment: ELISA binding to immobilized ephrin-A5 Fc
S30A EphA4 AP mutant, sequence (P54764 30-209 S58A): as the sequence (P54764 30-209 F154A) above, with S29A, A125F counted along it
Method in brief: as §1

[10] = biological target: I131A EphA4 AP mutant (Homo sapiens, UniProt P54764, I159A); experiment: ELISA binding to immobilized ephrin-A5 Fc
I131A EphA4 AP mutant, sequence (P54764 30-209 I159A): as the sequence (P54764 30-209 F154A) above, with A125F, I130A counted along it
Method in brief: as §1

[11] = biological target: A165S EphA4 AP mutant (Homo sapiens, UniProt P54764, A193S); experiment: ELISA binding to immobilized ephrin-A5 Fc
A165S EphA4 AP mutant, sequence (P54764 30-209 A193S): as the sequence (P54764 30-209 F154A) above, with A125F, A164S counted along it
Method in brief: as §1

[12] = biological target: R134A EphA4 AP mutant (Homo sapiens, UniProt P54764, R162A); experiment: ELISA binding to immobilized ephrin-A5 Fc
R134A EphA4 AP mutant, sequence (P54764 30-209 R162A): as the sequence (P54764 30-209 F154A) above, with A125F, R133A counted along it
Method in brief: as §1

[13] = biological target: I39A EphA4 AP mutant (Homo sapiens, UniProt P54764, I67A); experiment: ELISA binding to immobilized ephrin-A5 Fc
I39A EphA4 AP mutant, sequence (P54764 30-209 I67A): as the sequence (P54764 30-209 F154A) above, with I38A, A125F counted along it
Method in brief: as §1

[14] = biological target: I31A EphA4 AP mutant (Homo sapiens, UniProt P54764, I59A); experiment: ELISA binding to immobilized ephrin-A5 Fc
I31A EphA4 AP mutant, sequence (P54764 30-209 I59A): as the sequence (P54764 30-209 F154A) above, with I30A, A125F counted along it
Method in brief: as §1

[15] = biological target: Q43A EphA4 AP mutant (Homo sapiens, UniProt P54764, Q71A); experiment: ELISA binding to immobilized ephrin-A5 Fc
Q43A EphA4 AP mutant, sequence (P54764 30-209 Q71A): as the sequence (P54764 30-209 F154A) above, with Q42A, A125F counted along it
Method in brief: as §1

[16] = biological target: M32A EphA4 AP mutant (Homo sapiens, UniProt P54764, M60A); experiment: ELISA binding to immobilized ephrin-A5 Fc
M32A EphA4 AP mutant, sequence (P54764 30-209 M60A): as the sequence (P54764 30-209 F154A) above, with M31A, A125F counted along it
Method in brief: as §1

[17] = biological target: T76A EphA4 AP mutant (Homo sapiens, UniProt P54764, T104A); experiment: ELISA binding to immobilized ephrin-A5 Fc
T76A EphA4 AP mutant, sequence (P54764 30-209 T104A): as the sequence (P54764 30-209 F154A) above, with T75A, A125F counted along it
Method in brief: as §1

[18] = biological target: T41A EphA4 AP mutant (Homo sapiens, UniProt P54764, T69A); experiment: ELISA binding to immobilized ephrin-A5 Fc
T41A EphA4 AP mutant, sequence (P54764 30-209 T69A): as the sequence (P54764 30-209 F154A) above, with T40A, A125F counted along it
Method in brief: as §1

[19] = biological target: EphA4 ephrin-binding domain (residues 29-209) (human, UniProt P54764-1 29-209); experiment: ITC
EphA4 ephrin-binding domain (residues 29-209), sequence (P54764 29-209): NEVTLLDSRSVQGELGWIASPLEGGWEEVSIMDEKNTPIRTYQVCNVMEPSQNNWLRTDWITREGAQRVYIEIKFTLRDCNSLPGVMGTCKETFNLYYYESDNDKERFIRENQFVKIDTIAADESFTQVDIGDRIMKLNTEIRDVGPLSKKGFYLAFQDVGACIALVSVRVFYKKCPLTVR

[20] = biological target: EphA4 Fc (UniProt Q03137 20-547); experiment: ELISA
EphA4 Fc, sequence (Q03137 20-547): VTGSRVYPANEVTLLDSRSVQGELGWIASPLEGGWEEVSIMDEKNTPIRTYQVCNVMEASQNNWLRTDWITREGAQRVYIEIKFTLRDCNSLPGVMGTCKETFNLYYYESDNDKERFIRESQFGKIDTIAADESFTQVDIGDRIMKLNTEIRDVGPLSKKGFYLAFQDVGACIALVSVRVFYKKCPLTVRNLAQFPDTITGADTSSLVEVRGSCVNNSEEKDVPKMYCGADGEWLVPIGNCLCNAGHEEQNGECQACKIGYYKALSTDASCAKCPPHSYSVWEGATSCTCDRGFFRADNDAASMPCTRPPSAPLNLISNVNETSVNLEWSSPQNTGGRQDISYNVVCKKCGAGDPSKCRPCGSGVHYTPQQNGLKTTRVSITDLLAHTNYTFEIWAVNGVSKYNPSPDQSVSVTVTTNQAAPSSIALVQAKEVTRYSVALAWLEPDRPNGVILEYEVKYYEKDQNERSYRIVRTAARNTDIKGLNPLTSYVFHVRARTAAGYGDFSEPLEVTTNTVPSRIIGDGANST

[21] = read-out: inhibition of EphA4 AP binding to ephrin-A5 Fc

EphA4 AP, sequence (P54764 30-209 limits assumed): as the sequence (P54764 30-209 F154A) above, with A125F counted along it

## KYLPYWPVLASL [KYL-Ala10]
[1]
  IC50 value relative to unmodified KYL (in words): comparable to that of unmodified KYL

## KYLPYWPVLSAL [KYL-Ala11]
[1]
  IC50 value relative to unmodified KYL (in words): comparable to that of unmodified KYL

## KYLPYWPVLSSL [KYL]
[1]; [21]
  inhibition at 5 µM: ~80%

## VTMEAINLAFPG [VTM]
[1]; [21]
  inhibition at 25 µM: ~80%
[2]
  relative stability in mouse serum (in words): more stable than KYL and APY

B1: ephrin-A5: natural ephrin ligand of EphA4, used as Fc fusion (R&D Systems) (protein)
chain: QDPGSKAVADRYAVYWNSSNPRFQRGDYHIDVCINDYLDVFCPHYEDSVPEDKTERYVLYMVNFDGYSACDHTSKGFKRWECNRPHSPNGPLKFSEKFQLFTPFSLGFEFRPGREYFYISSAIPDNGRRSCLKLKVFVRPTNSCMKTIGVHDRVFDVNDKVENSLEPADDTVHESAEPSRGEN
modifications: left off: Fc, end not stated, kept
[3]
  effect of mutation on ephrin-A5 binding (in words): severely impair
[4]
  effect of mutation on ephrin-A5 binding (in words): do not substantially affect
[5]
  effect of mutation on ephrin-A5 binding (in words): also affect ephrin-A5 binding
[6]
  effect of mutation on ephrin-A5 binding (in words): also affect ephrin-A5 binding
[7]
  effect of mutation on ephrin-A5 binding (in words): do not substantially affect
[8]
  effect of mutation on ephrin-A5 binding (in words): also affect ephrin-A5 binding
[9]
  effect of mutation on ephrin-A5 binding (in words): do not substantially affect
[10]
  effect of mutation on ephrin-A5 binding (in words): severely impair
[11]
  effect of mutation on ephrin-A5 binding (in words): also affect ephrin-A5 binding
[12]
  effect of mutation on ephrin-A5 binding (in words): severely impair
[13]
  effect of mutation on ephrin-A5 binding (in words): do not substantially affect
[14]
  effect of mutation on ephrin-A5 binding (in words): also affect ephrin-A5 binding
[15]
  effect of mutation on ephrin-A5 binding (in words): also affect ephrin-A5 binding
[16]
  effect of mutation on ephrin-A5 binding (in words): also affect ephrin-A5 binding
[17]
  effect of mutation on ephrin-A5 binding (in words): severely impair
[18]
  effect of mutation on ephrin-A5 binding (in words): do not substantially affect; also recorded: does not affect ephrin-A5 binding

## KYLPYWPVLSSL [KYL peptide]
[19]
  Kd: 850 ± 150 nM

## VTMEAINLAFPG [VTM peptide]
[19]
  Kd: 4700 ± 100 nM

## VTMEAINLAFPA [VTM-Ala12]
[20]
  fold reduction of inhibitory potency against unmodified VTM: < 2 fold
